Assay results published in the RNAGym collection of RNA variant scans (doi:10.1126/science.aae0568).
Fewer inactive variants are shown than the library holds.

B1: tRNA (parent)
chain: GUUCCGUUGGCGUAAUGGUAACGCGUCUCCCUCCUAAGGAGAAGACUGCGGGUUCGAGUCCCGUACGGAACG

Variants of: B1
Assay: yeast fitness relative to wild type (ratio to wild type); higher = fitter; tRNA-Arg(CCU), competitive growth, 37 C, YPD
How it was run: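 Variants of the tRNA-Arg(CCU) gene were chemically synthesised with a 3% per-site mutation rate across 69 sites and placed at the native genomic locus in Saccharomyces cerevisiae. Six parallel replicates of the pooled strains were competed in YPD at 37°C for 24 hours, and gene amplicons from the start and end populations were read by 100-nucleotide paired-end sequencing. Darwinian fitness relative to wild type was derived from changes in genotype frequencies. Genotypes required ≥ 100 starting reads, and estimates < 0.5 were set to 0.5.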

Point of comparison: C33A G51A, yeast fitness 0.659. Against it:
- C33G A36U C49A — lower, ≤ 0.5
- U32G G63A — lower, 0.557
- U32G G39C A57U C62G — lower, ≤ 0.5
- C33A A40G A42G — lower, 0.564
- U32G G39C G52C — lower, 0.531
- C33A C34U — lower, ≤ 0.5
- C33G A40G G52C — lower, ≤ 0.5
- C33G A36U G44A U59C — lower, 0.611
- C33G A36C C46A — lower, ≤ 0.5
- U32G G58C A65U — lower, ≤ 0.5
- U32G U35A — lower, ≤ 0.5
- C33G A36U — lower, 0.589
- C33G A36C — lower, ≤ 0.5
- U32G C49G C55A — lower, 0.65
- U32G A37C A57C G63A — lower, ≤ 0.5
- C33G A36C C66U — lower, 0.502
- C33A G48C A69G — higher, 0.684
- C33G A42G C49U G67A — lower, ≤ 0.5
- C33A G48C A70G — lower, ≤ 0.5
- C33A U35G C49U — higher, 0.904
- C33G A42G G52A C62A A69U A70U — lower, ≤ 0.5
- U32G A42G — lower, 0.56
- U32G U35G A36C — lower, ≤ 0.5
- C33A G39C C49U U54A G63C G67A — lower, ≤ 0.5
- C33A U35C C60A — lower, ≤ 0.5
- C33A A37C G63A — lower, ≤ 0.5
- U32G C61U G67U — lower, ≤ 0.5
- C33A G38A A40C A43G G51C C61G — lower, ≤ 0.5
- U32C U54G C62U — lower, 0.565
- C33A A45U C66A — lower, ≤ 0.5
- C33G A40U G51C — lower, ≤ 0.5
- C33A C55U C61A — lower, 0.559
- C33G A42G G52A C62A — lower, ≤ 0.5
- C33A G50C U53C U64C G68U — lower, 0.586
- C33G A42G G44A U64C — lower, ≤ 0.5
- C33A G56C A70C — lower, 0.574
- C33A G52A — lower, ≤ 0.5
- U32G U47G — lower, ≤ 0.5
- U32G A45G C49U — lower, ≤ 0.5
- C33G A40U G48C C60G — lower, ≤ 0.5
- C33A A40U U53C C55U C62U — lower, ≤ 0.5
- U32G A36U A45G — lower, ≤ 0.5
- C33A C49U C66U — lower, 0.524
- C33A A57U C66U — lower, 0.555
- C33A G44A — lower, 0.617
- C33G A43G G58A G67A A69U — lower, 0.573
- C33A A36C — lower, 0.526
- C33G A37U A40C — lower, ≤ 0.5
- C33A G50A A69U A70C — lower, ≤ 0.5
- U32G A40U U64G — lower, 0.543
- C33G A36U G39A A57U — lower, ≤ 0.5
- C33A G44A A70C — lower, 0.547
- U32G C34U G52A — lower, 0.589
- C33A A37C G56A A65G C66U — lower, ≤ 0.5
- C33G A42U A43U A65C G68C — lower, 0.553
- U32G A45C G56A C66U — lower, ≤ 0.5
- U32G C33U A37G — lower, ≤ 0.5
- C33A C55G C66U — lower, ≤ 0.5
- C33A G58C U64G — lower, 0.564
- U32G A45C — higher, 0.692
- U32G A45G — higher, 0.673
- U32G C55G — lower, ≤ 0.5
- C33A G56C — lower, 0.634
- U32C U59G — higher, 0.878
- C33G A43C — higher, 0.666
- C33A A36U G41A G48A — lower, ≤ 0.5
- C33A C34G A57U — lower, ≤ 0.5
- C33A G51C C62G — lower, ≤ 0.5
- C33A G44A U64G — lower, ≤ 0.5
- C33G A40G G58A C66G — lower, ≤ 0.5
- U32G C34A A40C C60U — lower, ≤ 0.5
- U32G G41A C60G A65G — lower, 0.548
- U32G G38A — lower, 0.586
- U32G A37U — lower, 0.55
- C33A C49A — lower, 0.597
- C33G A42U — higher, 0.73
- C33G A42C — higher, 0.675
- C33A U64A A70C — lower, ≤ 0.5
- C33G A36G G39C G67U — lower, ≤ 0.5
- C33A A43G A45C — lower, ≤ 0.5
- U32C U47C — higher, 0.974
- C33A C55U — lower, 0.581
- U32G A65G — higher, 0.718
- C33A G58C — lower, 0.647
- C33A G38C G50A — lower, ≤ 0.5
- C33A A40U G51U U64A — lower, ≤ 0.5
- C33A A36C G48A C66G — lower, ≤ 0.5
- C33A C60U — lower, ≤ 0.5
- C33A C46U C61G — lower, ≤ 0.5
- C33A A45G C49U A70U — lower, ≤ 0.5
- U32G A45C G68A — lower, ≤ 0.5
- C33A A37U A57G — lower, 0.545
- C33A A37U A57C — lower, ≤ 0.5
- C33G A40G A43G G44A — lower, ≤ 0.5
- C33G A37G A43C U47C G58C — lower, ≤ 0.5
- C33A A36U A37G — lower, ≤ 0.5
- C33A A36C G63C C66G — lower, 0.53
- C33A C60G A70G — lower, ≤ 0.5
- C33A U35A G68C — lower, ≤ 0.5
- U32G A40U G52A A57U A65C — lower, ≤ 0.5
- U32C U53C — higher, 0.766
- U32C U53A — higher, 0.691
- C33A G44A G68U — lower, ≤ 0.5
- C33A G39C — higher, 0.677
- U32G C33G A65U — lower, ≤ 0.5
- C33G A40G G51C C61U A65U — higher, 0.667
- U32G A70C — higher, 0.787
- U32G A70G — lower, 0.628
- U32G A69U — higher, 0.711
- C33A U35A U64C G68C — lower, ≤ 0.5
- U32G G48A — lower, 0.616
- C33A G41A — lower, 0.635
- C33A G39A G50C G67C — lower, 0.573
- C33A G50U — lower, 0.524
- C33G A42U C60G — lower, ≤ 0.5
- C33A C55G A69C — lower, ≤ 0.5
- U32C U54A A65G — lower, ≤ 0.5
- U32G A43C — higher, 0.694
- C33G A36C A57U — lower, ≤ 0.5
- U32C U64C — higher, 0.946
- U32C U64G — higher, 0.754
- U32G A40U G52A A57U — lower, ≤ 0.5
- C33A G39C A42G C55U A57G — lower, 0.585
- C33A G67A — lower, 0.586
- C33A G67C — lower, 0.621
- C33A A69G — lower, 0.655
- C33G A40G U59A — lower, ≤ 0.5
- C33A A42G A70U — lower, ≤ 0.5
- C33A C49U C62G — higher, 0.735
- C33A C49U G52A — lower, ≤ 0.5
- C33A A37G G39C C55U — lower, ≤ 0.5
- C33G A43C C62A G67C — higher, 0.743
- C33A A45U A70C — lower, 0.512
- C33G A37G A40C C49G G67C — lower, ≤ 0.5
- U32G C33G — lower, 0.59
- U32G C33A — lower, 0.601
- C33G A40G — lower, 0.615
- C33G A40C — higher, 0.697
- C33A C46A G58A A70G — lower, ≤ 0.5
- C33A G39A G52C C55G — lower, ≤ 0.5
- C33A C49A C60A — higher, 0.714
- C33A A42G — lower, 0.583
- C33G A42C G67A — lower, ≤ 0.5
- C33A C46A G67A — lower, ≤ 0.5
- U32G C46A — higher, 0.667
- U32G C46U — lower, 0.562
- C33A A36U C66U — lower, ≤ 0.5
- C33G A37C A45C — lower, ≤ 0.5
- C33A A42G U54C C62U — lower, 0.637
- U32G C61A C62A — lower, 0.537
- U32G G67A — lower, 0.643
- U32G G67U — lower, 0.547
- C33A U53A — lower, ≤ 0.5
- C33A G52A A65U — lower, ≤ 0.5
- U32G U35A A65U — lower, ≤ 0.5
- U32G U35G A36C U54C — lower, ≤ 0.5
- C33A U54C — lower, 0.561
- C33A U54G — lower, 0.518
- C33A U53A C60G — higher, 0.681
- C33A C49U C55G — lower, ≤ 0.5
- C33A C61G — higher, 0.775
- C33G A36U A57U — lower, 0.581
- C33G A36G G51C U64A C66U A69C — lower, ≤ 0.5
- C33A C46A C61G A69G — lower, ≤ 0.5
- C33A G38C A43G U53C — lower, 0.547
- C33A C49G G67C — lower, 0.548
